# Calls of active or inactive are those of the source. The rule behind the calls is not given here. Residues, ends and D or L forms follow the SMILES beside them. *: point of attachment. Cbz = O=C(OCc1ccccc1)*
# Legend:
# [1] = target: Cathepsin B (Homo sapiens) (UniProt P07858); test: Inhibition of human cathepsin B upto 40 uM preincubated for 20 mins
# Outline: (§1)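 Z-FR-AMC was added at 10 μM. Fluorescence (ex 355/em 460 nm) was read at room temperature every 5 min for 2 h, and initial velocities came from the linear portion.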
# [2] = target: T1, Cathepsin K (Homo sapiens) (UniProt P43235); test: Inhibition of human cathepsin K upto 40 uM preincubated for 20 mins
# T1 sequence (whole entry): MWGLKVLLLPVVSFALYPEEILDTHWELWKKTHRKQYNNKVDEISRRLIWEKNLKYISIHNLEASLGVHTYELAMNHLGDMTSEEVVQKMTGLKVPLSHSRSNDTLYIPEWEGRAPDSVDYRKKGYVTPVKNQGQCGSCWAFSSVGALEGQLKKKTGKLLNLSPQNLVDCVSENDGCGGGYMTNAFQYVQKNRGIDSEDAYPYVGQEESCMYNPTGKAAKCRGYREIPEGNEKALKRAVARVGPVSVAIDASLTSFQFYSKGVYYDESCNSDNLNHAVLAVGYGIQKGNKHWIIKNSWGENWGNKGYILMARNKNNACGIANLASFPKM
# Outline: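 Recombinant cathepsin K (0.042 nM) was preincubated with compound for 20 min in 50 mM NaOAc pH 5.5, 5 mM EDTA, 0.005% Triton X-100, 5 mM DTT and 1% DMSO. Z-FR-AMC was added at 5 μM. Fluorescence (ex 355/em 460 nm) was read at room temperature every 5 min for 2 h, and initial velocities came from the linear portion.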
# [3] = target: Procathepsin L (Homo sapiens) (UniProt P07711); test: Inhibition of human cathepsin L upto 40 uM preincubated for 20 mins; outline: as §1
# Procathepsin L (Homo sapiens), sequence (P07711 114-333 limits assumed): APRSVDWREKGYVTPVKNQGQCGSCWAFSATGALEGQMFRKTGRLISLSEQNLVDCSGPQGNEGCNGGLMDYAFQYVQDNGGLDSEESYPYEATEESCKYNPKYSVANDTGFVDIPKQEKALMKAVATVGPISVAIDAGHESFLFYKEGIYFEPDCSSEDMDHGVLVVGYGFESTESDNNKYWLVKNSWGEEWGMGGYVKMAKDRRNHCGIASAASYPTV
# SARS-CoV-2 [4] = test: Antiviral activity against SARS-CoV-2 infected in HeLa cells expressing ACE2 pre-infected for 1 hr followed by compound addition and measured after 24 hrs; assay type: functional, organism-based; conditions: Severe acute respiratory syndrome coronavirus 2
# SARS-CoV-2 [5] = test: Antiviral activity against SARS-CoV-2 infected in HeLa cells expressing ACE2 at 3 uM pre-infected for 1 hr followed by compound addition and measured after 24 hrs by RT-qPCR analysis; assay type: functional, Severe acute respiratory syndrome coronavirus 2
# [6] = target: Replicase polyprotein 1ab (Severe acute respiratory syndrome coronavirus 2) (UniProt P0DTD1); test: Binding affinity to recombinant hexa-His tagged SARS-COV2 main protease expressed in Escherichia coli incubated for 1 hr by SDS-PAGE gel electrophoresis method
# Outline: (§2)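 E. coli-expressed Mpro was incubated with Alk-4d or Alk-4i at 30 °C for 1 h. Click chemistry followed at room temperature for 1 h in the dark, with final 25 μM TAMRA-azide, 1 mM TCEP, 100 μM THPTA and 1 mM CuSO4. Samples were boiled, run on 4–20% SDS-PAGE, scanned at ex 532/em 600 nm, and silver-stained to check loading.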
# [7] = target: Replicase polyprotein 1ab (Severe acute respiratory syndrome coronavirus 2) (UniProt P0DTD1); test: Binding affinity to recombinant hexa-His tagged SARS-COV2 main protease expressed in Escherichia coli pretreated with (1R,2S,5S)-3-((S)-3,3-dimethyl-2-(2,2,2-trifluoroacetamido)butanoyl)-6,6-dimethyl-N-((S)-1-((S)-2-oxopyrrolidin-3-yl)but-3-yn-2-yl)-3-azabicyclo[3.1.0]hexane-2-carboxamide followed by compound addition by SDS-PAGE gel electrophoresis method
# [8] = target: Replicase polyprotein 1ab (Severe acute respiratory syndrome coronavirus 2) (UniProt P0DTD1); test: Binding affinity to recombinant hexa-His tagged SARS-COV2 main protease expressed in Escherichia coli pretreated with nirmatrelvir followed by compound addition by SDS-PAGE gel electrophoresis method
# [9] = target: Replicase polyprotein 1ab (Severe acute respiratory syndrome coronavirus 2) (UniProt P0DTD1); test: Binding affinity to recombinant hexa-His tagged SARS-COV2 main protease expressed in HEK293T cells by in-gel fluorescence analysis; assay type: cell-based
# Outline: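 HEK293T cells were transiently transfected with an Mpro plasmid. At 24 h post-transfection, they were treated with probe (from a 1000× DMSO stock) in fresh DMEM/10% FBS. Cells were washed, lysed in NP40 buffer and normalised to 1 mg/mL protein. Lysates were click-conjugated to TAMRA-azide, then analysed by SDS-PAGE and fluorescence imaging.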
# [10] = target: Replicase polyprotein 1ab (Severe acute respiratory syndrome coronavirus 2) (UniProt P0DTD1); test: Binding affinity to recombinant hexa-His tagged SARS-COV2 main protease expressed in Escherichia coli at 10 uM pretreated with (1R,2S,5S)-3-((S)-3,3-dimethyl-2-(2,2,2-trifluoroacetamido)butanoyl)-6,6-dimethyl-N-((S)-5,5,5-trifluoro-1-((S)-2- oxopyrrolidin-3-yl)pent-3-yn-2-yl)-3-azabicyclo[3.1.0]hexane-2-carboxamide
# Outline: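 Competition labeling: recombinant Mpro (1 μg) was […] competitor and clickable probe at the indicated concentrations, at 30 °C for 1 h. TAMRA-azide click reaction, SDS-PAGE and in-gel fluorescence imaging (ex 532/em 600 nm) followed.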
# [11] = target: Replicase polyprotein 1ab (Severe acute respiratory syndrome coronavirus 2) (UniProt P0DTD1); test: Inhibition of recombinant hexa-His tagged SARS-COV2 main protease expressed in Escherichia coli upto 30 uM using Dabcyl-KTSAVLQISGFRKM-E(Edans)-NH2 as substrate preincubated for 15 mins followed by substrate addition and measured after 1 hr by FRET assay; conditions: time 75.0 min
# Outline: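 Fluorescence (ex 340/em 475 nm) was read every 38 s for 1 h. IC50 came from initial velocities, in duplicate.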
# [12] = target: Replicase polyprotein 1ab (Severe acute respiratory syndrome coronavirus 2) (UniProt P0DTD1); test: Binding affinity to recombinant hexa-His tagged SARS-COV2 main protease expressed in Escherichia coli at 300 nM by in-gel fluorescence analysis; outline: as §2
# [13] = target: Replicase polyprotein 1ab (Severe acute respiratory syndrome coronavirus 2) (UniProt P0DTD1); test: Binding affinity to SARS-COV2 main protease at 30 uM preincubated with nirmatrelvir followed by compound addition measured over 6 hrs
# Outline: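 Pulse-chase competition: recombinant Mpro was pretreated with 1.5 μM nirmatrelvir at 30 °C, then given 30 μM Alk-4i probe for various times. Click conjugation to TAMRA-azide was followed by SDS-PAGE and in-gel fluorescence (ex 532, em 600 nm). The nirmatrelvir dissociation half-life was derived from the labeling curve.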
# HEK293T = test: Binding affinity to proteome in HEK293T cells at 10 uM after 5 hrs; assay type: cell-based; conditions: Homo sapiens
# Outline: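 Parental HEK293T cells were treated with clickable probe at various concentrations for 5 h. Cells were harvested and lysed in NP40 buffer, and protein was normalised to 1 mg/mL. Lysates were click-conjugated to TAMRA azide, resolved by SDS-PAGE and imaged for in-gel fluorescence.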
# HeLa = test: Cytotoxicity against human HeLa cells expressing ACE2 upto 10 uM after 20 hrs by Cell Titer-Glo luminescent cell viability assay; assay type: toxicity, cell-based
smiles,measurement,setting,value
C#C[C@H](C[C@@H]1CCNC1=O)NC(=O)[C@@H]1[C@@H]2[C@H](CN1C(=O)[C@@H](NC(=O)C(F)(F)F)C(C)(C)C)C2(C)C,inhibition,[1],inactive
same,inhibition,[2],inactive
same,inhibition,[3],inactive
same,Activity,SARS-CoV-2 [4],Dose-Dependent Effect
same,Activity,SARS-CoV-2 [5],100%
C#CC[C@H](NC(=O)C(F)(F)F)C(=O)N1C[C@H]2[C@@H]([C@H]1C(=O)N[C@H](C#C)C[C@@H]1CCNC1=O)C2(C)C,Activity,[6],Active
same,Activity,[7],inactive
same,Activity,[8],inactive
same,Activity,[9],Dose-Dependent Effect
same,Activity,[10],inactive
CC(C)C[C@H](NC(=O)OCc1ccccc1)C(=O)N[C@H](C#N)CCC(N)=O,inhibition,[11],inactive
CC(C)C[C@H](NC(=O)OCc1ccccc1)C(=O)N[C@H](C=O)CCC(N)=O (Cbz-Leu-Gln-aldehyde),inhibition,[11],inactive
C#CC[C@H](NC(=O)C(F)(F)F)C(=O)N1C[C@H]2[C@@H]([C@H]1C(=O)N[C@H](C#CC(F)(F)F)C[C@@H]1CCNC1=O)C2(C)C,Activity,[12],Active
same,Activity,[13],Active
same,Activity,HEK293T,Active
CC(C)(C)[C@H](NC(=O)C(F)(F)F)C(=O)N1C[C@H]2[C@@H]([C@H]1C(=O)N[C@H](C#CC(F)(F)F)C[C@@H]1CCNC1=O)C2(C)C,Activity,SARS-CoV-2 [4],Dose-Dependent Effect
same,Activity,HeLa,Non-Toxic

# Source: ChEMBL document CHEMBL5365428, “Alkyne as a Latent Warhead to Covalently Target SARS-CoV-2 Main Protease” (J Med Chem, 2023)
